Measured values reported in the RNAGym collection of RNA variant scans (doi:10.1126/science.aae0568).
Variants at the floor of the assay were thinned out.

B1: tRNA (parent)
chain: GUUCCGUUGGCGUAAUGGUAACGCGUCUCCCUCCUAAGGAGAAGACUGCGGGUUCGAGUCCCGUACGGAACG

Variants of: B1
Assay: yeast fitness relative to wild type (ratio to wild type); higher = fitter; tRNA-Arg(CCU), competitive growth, 37 C, YPD
Method in brief: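 Amplicons of the tRNA-Arg(CCU) gene were sequenced, 100-nucleotide paired-end, from the start population and from each end population of a pooled yeast competition. The competition, in six parallel replicates, lasted 24 hours in YPD at 37°C. Fitness relative to wild type was calculated from changes in genotype frequencies. Genotypes had to have ≥ 100 starting reads, and estimates < 0.5 were set to 0.5.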

Variant | yeast fitness
U16A A65C | 0.939
U16A C31G A69U | 0.601
U16A A45C G63C U64C | ≤ 0.5
U16A C30U A36U G63A | ≤ 0.5
U16A C30G G50A A70G | ≤ 0.5
A15U U28A A40C C46G | ≤ 0.5
A15U U32C G52C | 0.539
U16C A40C | 0.923
U16C A40U | 0.789
U16A U26C C31A C33A U35C U47A | ≤ 0.5
U16A C30G A37C G68C | ≤ 0.5
U16C A40U A70U | 0.683
U16A A21G C31U C34G A45C C66G | ≤ 0.5
A15U U19A | 0.767
U16A A57C | 0.668
U16A A57U | 0.732
U16A A57G | 0.974
U16A U28A A45U C49A C66U | ≤ 0.5
U16C A21U A43U C61A | ≤ 0.5
U16A A45C A65G | ≤ 0.5
U16A U35C C61G A65G | ≤ 0.5
U16A U28C C33G A36U | ≤ 0.5
A15U U16A C27G C55U C62U G67C | ≤ 0.5
U16A U47A | 0.825

Variant | yeast fitness
U16A U35C A45G G56C G63C | ≤ 0.5
U16A A20C C22U C33U A42G | ≤ 0.5
A15U U19C G23C C27G A45C G63C | ≤ 0.5
U16A G25A U32C | 0.889
U16A U28A C60G C61A G63A | ≤ 0.5
U16A C61G C66G | ≤ 0.5
U16C A36G | 1.03
U16A G63C A65G | ≤ 0.5
U16A C30U G56C | ≤ 0.5
U16A U64C C66U | 0.68
U16A U19A A45G | 0.652
U16A C31A C34G | ≤ 0.5
U16A A21C G58A | ≤ 0.5
U16A U28G G67A | 0.752
A15U U28A G44A U64C | ≤ 0.5
A15U U19A C24A | 0.641
U16A C46U G68C | 0.651
A15U U19C G38C | 0.589
U16A G17A C22G C49U C61U G68C | ≤ 0.5
U16A U28C G38C G39A | ≤ 0.5
U16A C30U A40C G68A | 0.594
U16A C60U U64C A65C | ≤ 0.5
U16A C24U C34A C62A A65G | ≤ 0.5
U16A G67C | 0.769

Variant | yeast fitness
U16A G56A A69C | 0.753
U16A G41C | 0.668
A15U U28A C33G A65G | ≤ 0.5
U16A C33G G58A G68C | ≤ 0.5
U16A U28C G38C G39A A70G | ≤ 0.5
U16A C34A C60A | 0.574
U16A C22U A69U | 0.64
A15U U26A A57C | ≤ 0.5
U16A C29G G41C A45U | ≤ 0.5
A15U U32G G44A G52A C61U A69C | ≤ 0.5
A15U U54G | 0.539
A15U U54C | 0.703
U16A U19C G56A | 0.68
U16C A36U G44C A65C | ≤ 0.5
U16A U32A A40C G63C U64A C66G | ≤ 0.5
U16A A36C A37G G56C | ≤ 0.5
U16A U28C A69C | 0.758
U16C A36C A37U | ≤ 0.5
U16A G39A C60G A70G | ≤ 0.5
U16A G18U A37C C60A A70G | ≤ 0.5
U16A A43G | 1.01
U16A A43U | 1.14
U16A U19C C33G A43G U54A | ≤ 0.5
U16C A20C C27U | 0.662

Variant | yeast fitness
U16A C22U U26C U54G | ≤ 0.5
U16A A21U C27U A40U A65U A70C | ≤ 0.5
U16A C46A | 0.92
U16A C46U | 1.04
A15U U28A G38A G52C C60G | ≤ 0.5
U16A U59A C62U | ≤ 0.5
U16A C33A U53A G63A | ≤ 0.5
U16A C29G C31G C55A C62U A69C | ≤ 0.5
U16A C24A C30G C34U U47C | ≤ 0.5
U16A A42G C49G | 0.542
A15U U28C C55G | 0.589
U16A C29U A45G C46U A69U | ≤ 0.5
U16A G18C A20G C22U G58C C61A | ≤ 0.5
A15U U47A G58A A65C | ≤ 0.5
U16A G18U C29G C30G C46G | ≤ 0.5
U16A C34G | 0.683
U16C A20C A21U C27G A42U | ≤ 0.5
U16A C34U U47C A57U | ≤ 0.5
A15U U35A A43G G67C | ≤ 0.5
U16C A37G C61G A69G | 0.687
U16A U19C C46A A57G C61A A70C | 0.656
U16A A20U G50A | 0.513
U16A G23C | 0.699
U16C A21C G41A | ≤ 0.5

Variant | yeast fitness
U16A U47C G63A | 0.869
U16A C33G C66G | ≤ 0.5
U16A C46A A69U | 0.715
U16A U26C C30A | ≤ 0.5
U16A C30U | 0.817
U16A C30G | 0.567
U16A C30A | 0.912
U16A G48A C61U | 0.706
U16A U19A C46U U64C | 0.74
U16A G17U G18C G48C | 0.764
U16A A45C A69C | 0.662
U16C A20U G25C | ≤ 0.5
U16A C49G | 0.769
U16A C61G A65G | ≤ 0.5
U16C A21C A37G U54C C55A | ≤ 0.5
U16A C22U U28C U32C A42G C55G | ≤ 0.5
A15U U16G C55A A57C U59C | ≤ 0.5
U16A C24U C55U | 0.913
U16A U28A C62U | ≤ 0.5
U16C A21G A40G A57C | ≤ 0.5
U16A U54C C55G | ≤ 0.5
A15U U19C C31U A40C A57U | ≤ 0.5
U16A C33G | 0.612
U16C A21U C29A U35A A43U C62U G68C | ≤ 0.5

Variant | yeast fitness
U16A C49G A69U | ≤ 0.5
U16A G18C G50A A57C | ≤ 0.5
U16A C62G | 0.867
U16A C66A | 0.653
U16A G58C C61A | ≤ 0.5
U16C A20G G52A | ≤ 0.5
A15U U19A A20G A40U A43U C60G C62U G68C | ≤ 0.5
U16C A21C G41A G56A | ≤ 0.5
U16C A40U G50U | ≤ 0.5
U16A C27U C49U | 0.61
U16A U47C A69U | 0.91
A15U U32C A42C | 0.596
U16A G39A A42G C55A C62U | ≤ 0.5
U16A U28A C46G C49A A69U | ≤ 0.5
U16A C24U A42U A45U U53A G56A | ≤ 0.5
U16A A21C A37C G68A | 0.551
U16A G23C U32C C33U | ≤ 0.5
U16A U32G | 0.684
U16A C22A C29U A36G A45C | ≤ 0.5
U16A A20C C29G G63A G68C | ≤ 0.5
U16A A43G A69G A70G | ≤ 0.5
U16A C33U A36G G38C | ≤ 0.5
U16A C22G U26C C34G A37C A40U A45G C62A | ≤ 0.5
U16A G17A C33A G38C A43G U53C | ≤ 0.5

Variant | yeast fitness
U16A A36G G51A U64C A65G | ≤ 0.5
U16A C30G G44C C61A | ≤ 0.5
U16A C30G A40G U54C | ≤ 0.5
U16A C27U G38A C60G A65C | ≤ 0.5
U16A A20G A21G C34U G44A C61A G67C | ≤ 0.5
U16C A37C G67A | 0.553
U16A C34U A57G C60A | ≤ 0.5
U16A C30U A40C G48C G67C | ≤ 0.5
U16A G50A | 0.899
A15U U26G U35A G41A | ≤ 0.5
U16A A20U C46A | ≤ 0.5
U16A U26C A70U | 0.558
U16A C30U A42U | 0.618
A15U U19A A36U U54A | ≤ 0.5
U16A C24U G44C C61U | 0.66
U16A U47G G48C | 0.536
U16A U28A C49A | ≤ 0.5
U16A U28A C49G | ≤ 0.5
U16A C55A A70U | 0.542
A15U U53A G63A | ≤ 0.5
A15U U64G A69U | ≤ 0.5
U16A A21U C24A | ≤ 0.5
U16A A37U C62G | ≤ 0.5
